The nature of assay [1]: inhibitors of TNFa-induced NFkB p65 translocation, primary screen, imaging, HUVEC, MLSMR starter and 10KST1 sets (AID 438;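 active means inhibition above 20% together with a positive visual image hit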;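 further: compound added about 3h40 before a 20 min TNFalpha stimulation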;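 on inhibition: signal is the nuclear over cytoplasmic p65 intensity ratio per well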). Particulars: HUVEC TNFa-induced p65 nuclear translocation; cell count: measured here: nuclei count (cytotoxicity indicator), at 2.08 µM; inhibition: at 2 µM, stronger effect = higher value, 0% TNFa-plus-vehicle, 100% no-TNFa wells.
Assay [2] can be described thus: inhibitors of E-selectin induction by TNFa, primary screen, imaging, HUVEC, immunofluorescence, MLSMR starter and 10KST1 sets (AID 487;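 active means visually confirmed hit in the image check and inhibition above 20%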;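 on inhibition: signal is fraction of cell area covered by stained E-selectin grains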;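 on nuclei count: 100% = median nuclei count of all wells on the same plate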). Particulars: HUVEC TNFalpha-induced E-selectin immunofluorescence imaging, at 2 µM; inhibition: stronger effect = higher value; nuclei count: measured here: cell number, toxicity.
Assay [3] is described as follows: DUSP6 inhibitors restoring Erk phosphorylation by chemical complementation, primary imaging in DUSP6-transfected HeLa (AID 609;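 active means compounds giving at least 50% inhibition in the cell-based MKP-3 phosphatase rescue imaging test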;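 on inhibition: phospho-Erk level distribution per well compared with pooled transfected vehicle control wells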). Particulars: HeLa MKP-3 transfected, phospho-Erk imaging KS statistic, at 10 µM, cells stimulated with TPA for 15 min.
The target in assay [4] is Dual specificity protein phosphatase 6 (Homo sapiens) (UniProt Q16828). The description is as above. Particulars: HeLa MKP-3 transfected, phospho-Erk imaging KS statistic; at 10 µM; stronger effect = higher value; cells stimulated with TPA for 15 min.
Chain of Dual specificity protein phosphatase 6 (Homo sapiens) (Q16828 whole entry, looked up): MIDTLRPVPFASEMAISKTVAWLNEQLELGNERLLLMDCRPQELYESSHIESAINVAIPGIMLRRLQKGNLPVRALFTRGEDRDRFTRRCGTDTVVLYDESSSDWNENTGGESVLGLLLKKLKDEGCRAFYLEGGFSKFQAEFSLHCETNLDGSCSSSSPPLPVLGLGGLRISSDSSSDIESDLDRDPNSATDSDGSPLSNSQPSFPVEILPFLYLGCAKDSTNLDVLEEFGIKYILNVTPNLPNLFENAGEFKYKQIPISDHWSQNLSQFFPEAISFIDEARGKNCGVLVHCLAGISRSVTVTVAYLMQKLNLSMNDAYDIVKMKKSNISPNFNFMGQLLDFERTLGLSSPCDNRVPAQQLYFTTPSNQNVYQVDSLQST
For assay [5], the target named is Voltage-gated potassium channel subunit beta-2 (Rattus norvegicus) (UniProt P62483). Description: KvBeta enzyme negative modulators, primary screen, biochemical, NADPH fluorescence (AID 622).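 Further: slope of raw intensity against log time taken from 70 to 1610 s.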 Particulars: recombinant KvBeta, 4-cyanobenzaldehyde reduction, at 10 µM, stronger effect = higher value.
Chain of Voltage-gated potassium channel subunit beta-2 (Rattus norvegicus) (P62483 whole entry, looked up): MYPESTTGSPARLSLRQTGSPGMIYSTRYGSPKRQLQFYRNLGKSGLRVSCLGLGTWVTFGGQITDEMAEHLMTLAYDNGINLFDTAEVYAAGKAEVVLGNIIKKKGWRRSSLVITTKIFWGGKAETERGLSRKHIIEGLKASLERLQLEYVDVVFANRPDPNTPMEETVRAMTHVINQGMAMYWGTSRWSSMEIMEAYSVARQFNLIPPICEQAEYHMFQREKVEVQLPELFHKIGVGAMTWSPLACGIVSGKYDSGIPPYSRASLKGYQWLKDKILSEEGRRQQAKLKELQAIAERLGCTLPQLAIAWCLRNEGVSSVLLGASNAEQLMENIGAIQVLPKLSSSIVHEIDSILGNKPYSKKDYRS
Assay [6] shares this target. In words: KvBeta positive modulators, primary screen, biochemical, NADPH fluorescence (AID 623;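 active means NADPH fluorescence slope more negative than the mean of all samples by about 3 SD, 99.7% confidence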;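 further: fluorescence intensity change per second fitted from 20 to 320 s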). Particulars: Recombinant KvBeta, NADPH fluorescence decrease slope, 10 min; at 10 µM; stronger effect = lower value.
Assay [7] addresses Muscarinic acetylcholine receptor M4 (Homo sapiens) (UniProt P08173). Description: compounds altering M4/GIRK thallium flux, either direction, primary screen, M4 allosteric agonist project, cell-based, HEK293 M4/GIRK, BTC-AM (AID 625;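 active means fluorescence slope after compound addition differing from the mean of all tested samples at 99.7% confidence, mostly higher but some lower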;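 further: thallium influx through GIRK channels coupled to M4 in HEK293 cells with BTC-AM dye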). Particulars: at 10 µM, actives lie on both sides. The method, boiled down:
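assay system = HEK293 cells with M4 receptor and GIRK channels | medium = pH 7.3 thallium assay buffer | doses = 10 µM final, single point | timing = cells overnight at 37 °C, BTC-AM loading 1 h, reads 2 min total | signal = BTC-AM fluorescence, 1 Hz kinetic reads | read-out = post-addition slope, 15–24 s, of baseline-normalized fluorescence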

Assay [8] is described as follows: inhibitors of larval lipid processing in zebrafish, primary screen, whole organism, PED6 fluorescence, gall bladder and intestine (AID 686;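 active means a full or partial loss of lipid-probe fluorescence in the fish gall bladder, intestine or both, judged by eye; inactive means no fluorescence loss, or compound toxic to the fish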;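 further: larvae 5 to 7 days old with five fish per well; signal comes from phospholipase A2 cleavage of quenched PED6 carried via bile; overnight exposure to compound and PED6 before scoring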). Particulars: Zebrafish larvae PED6 lipid processing, fluorescence scoring; screened at 20 µM (by protocol). The method in brief: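 Also added: quenched phospholipase substrate PED6, 100 nM final, ingested by larvae; System: zebrafish larvae, 5-7 d; Quantity: 5 larvae per well; Compound: 20 µM single dose; Schedule: overnight compound and PED6 incubation; Read-out: visual per-well fluorescence inhibition score; Measured by: By-eye fluorescence microscopy; Medium: E3.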

Assay [9] is described as follows: inhibitors of Chlamydomonas gravitaxis, primary screen, whole organism, Chlamydomonas reinhardtii, WT vs cilia-less mutant, absorbance, 96-well (AID 463189;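 active means inhibition at or above 50% relative to wild type and mutant plate controls; inactive means inhibition below 50%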;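 further: 0% = wild type cc124 cells in DMSO and 100% = ciliumless bld1 mutant cells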). Particulars: OD600 absorbance, 2 days, at 10 µM, stronger effect = higher value.
[10] abbreviates: measured here: cell density z-score.
[11] abbreviates: measured here: nuclear c-Myc green intensity z-score.
The mark [12] stands for this setting: measured here: nuclear pErk red intensity z-score, stronger effect = higher value.

SMILES strings stand for the structures. The source made the active and inactive calls.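 How the source made its calls, unless noted: active means fluorescence slope higher than the sample average by over 3 SD (cut at about -0.22 in these data, passing the limit was not always enough); inactive means the rest.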

Usually inhibition stands for the relative decrease from the control value, in per cent.

Chain of Muscarinic acetylcholine receptor M4 (Homo sapiens) (P08173 whole entry, looked up): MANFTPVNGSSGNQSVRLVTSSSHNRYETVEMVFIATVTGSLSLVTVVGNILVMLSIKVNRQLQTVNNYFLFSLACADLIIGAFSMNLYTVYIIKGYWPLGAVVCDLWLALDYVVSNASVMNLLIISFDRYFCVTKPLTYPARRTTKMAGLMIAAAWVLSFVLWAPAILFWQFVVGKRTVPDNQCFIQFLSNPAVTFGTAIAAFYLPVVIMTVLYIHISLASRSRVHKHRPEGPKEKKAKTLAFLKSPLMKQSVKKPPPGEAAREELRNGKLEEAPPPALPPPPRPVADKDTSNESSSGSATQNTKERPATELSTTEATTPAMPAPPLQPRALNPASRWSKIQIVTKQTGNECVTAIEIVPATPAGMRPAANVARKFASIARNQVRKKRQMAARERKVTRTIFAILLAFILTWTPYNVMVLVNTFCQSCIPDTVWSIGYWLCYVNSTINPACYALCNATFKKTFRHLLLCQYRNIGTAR

Take `c1ccc2c(c1)[nH]c1c(N3CCSCC3)ncnc12`: the cell count in assay [1] amounted to 567. The inhibition in assay [1] was -4.6% (inactive); in assay [2], -117% (inactive); in assay [4] it was -4.59% (inactive); in assay [9] it was 14.6% (inactive). The nuclei count in assay [2] was 193%. For the same molecule, the z-score in assay [3] (setting [10]) is 0.216; in assay [3] (setting [11]) it was -0.97; in [3] (setting [12]), -0.889. The results for the fluorescence slope in assay [5] and in [7] were -0.358 (inactive) and 0.00494 (inactive), respectively. Moreover, the NADPH fluorescence slope in assay [6] was -3.7e-06 (inactive). For the same molecule, the call in [8] was inactive.
With `CCOc1ccc(C2C=C(c3ccccc3)Nc3ncnn32)cc1` (stereo unspecified), the cell count in assay [1] came to 531. The inhibition in assay [1] is -1.1% (inactive); in assay [2] it was 58.8% (inactive); in assay [4], 11.9% (inactive); in [9], 22.6% (inactive). For the same molecule, in assay [2], the nuclei count amounted to 151%. The z-score in [3] (setting [10]) is -0.603; in [3] (setting [11]), 0.992; in assay [3] (setting [12]) it was -0.889. The fluorescence slope was -0.0438 (inactive) in [5] and 0.00687 (inactive) in [7]. Moreover, in assay [6], the NADPH fluorescence slope is -6.4e-06 (inactive). Moreover, in assay [8], the molecule was called inactive.
Take `Cc1cccc(NC(=O)c2cc(N3CCOCC3)nc3ccccc23)c1`: the cell count in [1] is 620. Also, the inhibition was -13.1% (inactive) in assay [1], -446% (inactive) in assay [2], -11.5% (inactive) in assay [4] and -4.1% (inactive) in assay [9]. In assay [2], this molecule had a nuclei count of 148%. Besides, the z-score in [3] (setting [10]) is -1.06; in assay [3] (setting [11]) it was 1.5; in [3] (setting [12]), 2.96. The fluorescence slope in assay [5] is -0.438 (inactive); in assay [7] it was 0.00519 (inactive). Also, in [6], the NADPH fluorescence slope was -7.5e-05 (inactive). Further, the result in assay [8] was inactive.
Take `CCNC(=O)COn1c(SCC(=O)NCC)nc2ccccc2c1=O`: the cell count in assay [1] worked out at 763. For the same molecule, the inhibition in assay [1] was 2.9% (inactive); in [2] it was 10% (inactive); in assay [4], -4.7% (inactive); in assay [9], -4.94% (inactive). The molecule also had a nuclei count in assay [2] of 174%. The z-score was found to be 0.564 in assay [3] (setting [10]), 0.056 in [3] (setting [11]) and 0.704 in [3] (setting [12]). In addition, the fluorescence slope in assay [5] is -0.443 (inactive); in assay [7] it was 0.00588 (inactive). Moreover, the NADPH fluorescence slope in assay [6] was -4.1e-05 (inactive). The result in assay [8] was inactive.
Take `CCCOc1ccc(C2/C(=C(/O)c3ccccc3)C(=O)C(=O)N2CCCN(C)C)cc1OC` (stereo unspecified): the cell count in assay [1] came to 399. Moreover, the inhibition in [1] is -2.9% (inactive); in assay [2] it was -92.3% (inactive); in [4], 18.2% (inactive); in assay [9], 26.4% (inactive). Besides, the nuclei count in assay [2] is 157%. The figures for the z-score in assay [3] (setting [10]), in assay [3] (setting [11]) and in assay [3] (setting [12]) were 0.261, -0.731 and -0.508, respectively. Moreover, the fluorescence slope was -0.463 (inactive) in [5] and 0.00492 (inactive) in assay [7]. Besides, the NADPH fluorescence slope in assay [6] was -0.000127 (inactive). Moreover, the result in [8] was inactive.
For `Cc1cccc(N2CC(=O)N(c3cccc(C)c3)CC2=O)c1`, the cell count in assay [1] turned out to be 691. For the same molecule, the inhibition in assay [1] is -1.4% (inactive); in assay [2], -33.5% (inactive); in assay [4], 3.97% (inactive); in [9], -8.04% (inactive). In addition, the nuclei count in [2] stood at 201%. Also, the z-score in [3] (setting [10]) was -0.963; in assay [3] (setting [11]) it was 0.808; in assay [3] (setting [12]), -0.574. Besides, the fluorescence slope in assay [5] is -0.477 (inactive); in [7], 0.00702 (inactive). The NADPH fluorescence slope in [6] is -5.4e-05 (inactive). In assay [8], the call was inactive.
As for `Cc1sc(-n2c(C)cc(/C=N/n3cnnc3)c2C)c(C#N)c1C`, in assay [1], the cell count worked out at 408. The inhibition was 1.9% (inactive) in assay [1], 29.3% (inactive) in [2], 3.56% (inactive) in assay [4] and 14% (inactive) in [9]. Besides, the nuclei count in assay [2] stood at 85.2%. Further, the z-score in [3] (setting [10]) was -1.21; in assay [3] (setting [11]), -0.424; in assay [3] (setting [12]) it was 0.842. Besides, the fluorescence slope was -0.546 (inactive) in assay [5] and 0.00473 (inactive) in [7]. The NADPH fluorescence slope in [6] was -9.2e-05 (inactive). In addition, in [8], the result was inactive.

Source of the values: PubChem BioAssay.
